Test results reported in ChEMBL document CHEMBL4834403, “Design and Synthesis of Novel Epigenetic Inhibitors Targeting Histone Deacetylases, DNA Methyltransferase 1, and Lysine Methyltransferase G9a with In Vivo Efficacy in Multiple Myeloma” (J Med Chem, 2021).
The source made the active and inactive calls. The calls are words filed in the database; no cut-off is given here.

Assays:
MM1.S [1] = experiment: Induction of DNA hypomethylation in human MM1.S cells assessed as CPG hypomethylation at position 3 at 2 uM measured after 5 days relative to control; format: cell-based; conditions: time 5.0 day
How it was run: (§1)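 MM1.S cells dosed every day for 5 days at 2 μM or 10 nM. DNA methylation at CpGs of the POU4F2 promoter read by pyrosequencing; run in duplicate.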

[2] = biological target: DNA (cytosine-5)-methyltransferase 1 (Homo sapiens, UniProt P26358); experiment: Inhibition of human DNMT1 enzyme using polydeoxy-inosine polydeoxy-cytosine DNA as substrate incubated for 15 mins in presence of SAM by TR-FRET assay
[3] = Stability of the compound in human pooled hepatocytes assessed as parent compound remaining incubated for 60 mins; format: ADME, cell-based, Hepatocyte; conditions: read-out: Stabilty
[4] = Permeability of the compound in PBS/EtOH buffer (70:30) incubated for 18 hrs by UV plate reader based PAMPA assay; format: ADME; conditions: read-out: permeability
[5] = Apparent volume of distribution during terminal phase in BALB/c RAG2-/- gammaC-/- mouse at 10 mg/kg, ip using 80% saline 10% Tween20 and 10% DMSO formulation measured up to 24 hrs by UPLC-triple quadrupole MS analysis; format: ADME, organism-based; conditions: in vivo, read-out: Vz/F
[6] = Kinetic solubility of the compound; format: physicochemical; conditions: read-out: Kinetic_solubility
[7] = AUC (0 to 24 hrs) in BALB/c RAG2-/- gammaC-/- mouse at 10 mg/kg, ip using 80% saline 10% Tween20 and 10% DMSO formulation measured up to 24 hrs by UPLC-triple quadrupole MS analysis; format: ADME, organism-based; set-up: route intraperitoneal, dose 10 mg/kg, time <=24; conditions: in vivo
CYP2C9 = CYP2C9 (Homo sapiens, UniProt P11712); experiment: Inhibition of CYP2C9 in human liver microsomes at 10 uM incubated for 10 mins in presence of NADPH by LC-MS/MS analysis relative to control; format: ADME
[8] = AUC (0 to 24 hrs) in BALB/c RAG2-/- gammaC-/- mouse at 10 mg/kg, ip measured up to 24 hrs by UPLC-triple quadrupole MS analysis; format: ADME, organism-based; set-up: route intraperitoneal, dose 10 mg/kg, time <=24; conditions: in vivo
[9] = Intrinsic clearance in mouse pooled hepatocytes; format: ADME, cell-based, Hepatocyte; conditions: read-out: CLH
[10] = Apparent volume of distribution during terminal phase in BALB/c RAG2-/- gammaC-/- mouse at 10 mg/kg, ip measured up to 24 hrs by UPLC-triple quadrupole MS analysis; format: ADME, organism-based; conditions: in vivo, read-out: Vz/F
CYP3A4 = CYP3A4 (Homo sapiens, UniProt P08684); experiment: Inhibition of CYP3A4 in human liver microsomes at 10 uM incubated for 10 mins in presence of NADPH by LC-MS/MS analysis relative to control; format: ADME
MM1.S [11] = experiment: Induction of DNA hypomethylation in human MM1.S cells assessed as CPG hypomethylation at position 5 at 10 nM measured after 5 days relative to control; format: cell-based; conditions: time 5.0 day; how it was run: as §1
[12] = Half life in BALB/c RAG2-/- gammaC-/- mouse at 10 mg/kg, ip using 80% saline 10% Tween20 and 10% DMSO formulation measured up to 24 hrs by UPLC-triple quadrupole MS analysis; format: ADME, organism-based; conditions: in vivo
MM1.S [13] = experiment: Induction of DNA hypomethylation in human MM1.S cells assessed as CPG hypomethylation at position 4 at 10 nM measured after 5 days relative to control; format: cell-based; conditions: time 5.0 day; how it was run: as §1
[14] = Half life in BALB/c RAG2-/- gammaC-/- mouse at 10 mg/kg, ip measured up to 24 hrs by UPLC-triple quadrupole MS analysis; format: ADME, organism-based; conditions: in vivo
[15] = Toxicity in BALB/c RAG2-/- gammaC-/- mouse xenografted with human MM1.S cells assessed as effect on body weight at 10 mg/kg, ip administered for 5 consecutive days followed by 2 days rest and measured after 35 days; format: organism-based; conditions: in vivo, 840 h, time 35 day
[16] = Apparent oral clearance in BALB/c RAG2-/- gammaC-/- mouse at 10 mg/kg, ip using 80% saline 10% Tween20 and 10% DMSO formulation measured up to 24 hrs by UPLC-triple quadrupole MS analysis; format: ADME, organism-based; conditions: in vivo
[17] = biological target: T1, Histone-lysine N-methyltransferase EHMT2 (Homo sapiens) (UniProt Q96KQ7); experiment: Inhibition of G9A in human MM1.S cells assessed as decrease in H3K9Me2 levels up to 1000 nM after 48 hrs by Western blot analysis; format: cell-based; conditions: dose nM <=1000, time 48.0 hrs
T1 sequence (whole entry): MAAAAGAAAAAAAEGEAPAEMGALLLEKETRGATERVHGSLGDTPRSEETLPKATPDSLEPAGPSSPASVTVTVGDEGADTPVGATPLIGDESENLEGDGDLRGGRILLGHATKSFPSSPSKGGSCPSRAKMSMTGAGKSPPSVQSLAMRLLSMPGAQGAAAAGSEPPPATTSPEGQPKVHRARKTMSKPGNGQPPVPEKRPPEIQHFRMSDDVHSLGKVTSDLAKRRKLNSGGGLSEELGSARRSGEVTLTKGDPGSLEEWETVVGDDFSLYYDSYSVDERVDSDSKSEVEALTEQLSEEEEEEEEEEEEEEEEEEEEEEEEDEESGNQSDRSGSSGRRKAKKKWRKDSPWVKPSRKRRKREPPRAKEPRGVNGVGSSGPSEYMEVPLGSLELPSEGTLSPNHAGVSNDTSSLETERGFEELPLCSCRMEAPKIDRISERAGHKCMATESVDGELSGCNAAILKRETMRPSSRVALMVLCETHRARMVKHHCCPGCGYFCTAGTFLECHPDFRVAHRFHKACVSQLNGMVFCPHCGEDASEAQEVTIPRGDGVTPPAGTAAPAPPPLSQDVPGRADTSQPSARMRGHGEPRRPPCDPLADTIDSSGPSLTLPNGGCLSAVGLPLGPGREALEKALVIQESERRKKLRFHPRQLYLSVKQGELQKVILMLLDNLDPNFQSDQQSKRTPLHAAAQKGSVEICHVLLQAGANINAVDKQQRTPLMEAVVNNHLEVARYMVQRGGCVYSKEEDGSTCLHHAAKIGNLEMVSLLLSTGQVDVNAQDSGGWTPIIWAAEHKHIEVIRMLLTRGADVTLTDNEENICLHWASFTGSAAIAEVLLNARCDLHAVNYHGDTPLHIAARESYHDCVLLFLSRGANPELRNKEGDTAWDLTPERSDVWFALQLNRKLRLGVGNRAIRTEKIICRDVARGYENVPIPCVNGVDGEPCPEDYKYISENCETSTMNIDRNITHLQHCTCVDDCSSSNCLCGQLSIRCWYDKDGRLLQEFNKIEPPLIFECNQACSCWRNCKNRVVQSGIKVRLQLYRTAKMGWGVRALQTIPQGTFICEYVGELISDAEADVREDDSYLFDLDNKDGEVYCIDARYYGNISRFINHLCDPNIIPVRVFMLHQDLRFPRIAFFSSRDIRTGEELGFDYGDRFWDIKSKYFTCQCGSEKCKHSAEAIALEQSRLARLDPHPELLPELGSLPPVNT
How it was run: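 MM1.S cells exposed 48 h across a concentration range. Global H3K9Ac and H3K9me2 read by Western blot; run in duplicate.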

Sequence of CYP3A4 (P08684 whole entry): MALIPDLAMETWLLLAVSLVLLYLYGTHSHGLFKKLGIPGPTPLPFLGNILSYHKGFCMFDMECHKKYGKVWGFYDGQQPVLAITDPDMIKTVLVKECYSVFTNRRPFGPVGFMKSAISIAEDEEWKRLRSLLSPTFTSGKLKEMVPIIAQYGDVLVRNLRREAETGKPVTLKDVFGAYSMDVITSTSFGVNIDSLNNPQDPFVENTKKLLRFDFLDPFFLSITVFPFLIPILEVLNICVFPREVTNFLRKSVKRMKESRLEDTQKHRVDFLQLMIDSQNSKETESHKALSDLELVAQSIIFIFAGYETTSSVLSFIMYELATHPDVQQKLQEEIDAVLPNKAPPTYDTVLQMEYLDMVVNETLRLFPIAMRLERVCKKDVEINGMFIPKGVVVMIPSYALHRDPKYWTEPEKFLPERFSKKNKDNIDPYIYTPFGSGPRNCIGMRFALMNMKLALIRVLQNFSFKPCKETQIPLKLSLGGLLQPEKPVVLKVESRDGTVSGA
Sequence of DNA (cytosine-5)-methyltransferase 1 (P26358 whole entry): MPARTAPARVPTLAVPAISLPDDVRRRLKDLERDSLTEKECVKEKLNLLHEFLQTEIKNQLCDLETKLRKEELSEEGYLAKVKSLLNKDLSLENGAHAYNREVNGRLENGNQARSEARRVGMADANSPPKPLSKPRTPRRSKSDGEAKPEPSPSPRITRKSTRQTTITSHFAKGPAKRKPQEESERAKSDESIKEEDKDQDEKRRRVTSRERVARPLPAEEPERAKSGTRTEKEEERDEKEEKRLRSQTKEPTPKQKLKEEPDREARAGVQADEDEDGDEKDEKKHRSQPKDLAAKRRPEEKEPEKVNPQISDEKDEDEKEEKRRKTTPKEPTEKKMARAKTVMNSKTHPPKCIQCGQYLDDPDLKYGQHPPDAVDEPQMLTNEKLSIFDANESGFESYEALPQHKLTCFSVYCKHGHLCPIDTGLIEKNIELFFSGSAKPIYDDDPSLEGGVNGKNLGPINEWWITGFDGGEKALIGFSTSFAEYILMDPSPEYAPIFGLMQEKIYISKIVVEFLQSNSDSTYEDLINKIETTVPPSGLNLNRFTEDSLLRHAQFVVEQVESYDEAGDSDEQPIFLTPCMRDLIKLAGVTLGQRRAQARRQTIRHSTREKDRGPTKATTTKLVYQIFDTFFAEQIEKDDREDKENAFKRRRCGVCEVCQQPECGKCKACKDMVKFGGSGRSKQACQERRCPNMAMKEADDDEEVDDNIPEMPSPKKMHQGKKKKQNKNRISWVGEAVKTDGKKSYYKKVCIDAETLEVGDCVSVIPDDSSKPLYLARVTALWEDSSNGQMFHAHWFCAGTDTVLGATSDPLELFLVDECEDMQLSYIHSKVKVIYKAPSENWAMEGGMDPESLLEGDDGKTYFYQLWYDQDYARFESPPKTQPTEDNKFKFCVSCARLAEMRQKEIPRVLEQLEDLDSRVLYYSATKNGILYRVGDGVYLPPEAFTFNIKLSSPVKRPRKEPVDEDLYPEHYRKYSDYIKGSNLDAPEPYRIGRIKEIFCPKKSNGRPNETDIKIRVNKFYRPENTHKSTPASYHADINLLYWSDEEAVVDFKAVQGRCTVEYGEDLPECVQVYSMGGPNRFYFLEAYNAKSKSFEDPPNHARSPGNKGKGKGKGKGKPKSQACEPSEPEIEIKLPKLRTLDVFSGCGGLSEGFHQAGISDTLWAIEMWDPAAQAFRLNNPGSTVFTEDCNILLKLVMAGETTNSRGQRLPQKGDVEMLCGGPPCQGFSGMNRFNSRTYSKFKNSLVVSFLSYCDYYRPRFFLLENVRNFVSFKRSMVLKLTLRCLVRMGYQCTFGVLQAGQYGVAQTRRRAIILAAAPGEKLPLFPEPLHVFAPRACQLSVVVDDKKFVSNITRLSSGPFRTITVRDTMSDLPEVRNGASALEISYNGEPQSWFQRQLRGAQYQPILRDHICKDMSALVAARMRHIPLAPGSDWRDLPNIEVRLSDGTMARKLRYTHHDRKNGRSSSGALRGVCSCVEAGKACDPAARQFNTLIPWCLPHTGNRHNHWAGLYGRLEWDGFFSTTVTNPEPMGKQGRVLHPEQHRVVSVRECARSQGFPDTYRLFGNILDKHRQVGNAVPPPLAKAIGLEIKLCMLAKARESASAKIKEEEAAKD
Sequence of CYP2C9 (P11712 whole entry): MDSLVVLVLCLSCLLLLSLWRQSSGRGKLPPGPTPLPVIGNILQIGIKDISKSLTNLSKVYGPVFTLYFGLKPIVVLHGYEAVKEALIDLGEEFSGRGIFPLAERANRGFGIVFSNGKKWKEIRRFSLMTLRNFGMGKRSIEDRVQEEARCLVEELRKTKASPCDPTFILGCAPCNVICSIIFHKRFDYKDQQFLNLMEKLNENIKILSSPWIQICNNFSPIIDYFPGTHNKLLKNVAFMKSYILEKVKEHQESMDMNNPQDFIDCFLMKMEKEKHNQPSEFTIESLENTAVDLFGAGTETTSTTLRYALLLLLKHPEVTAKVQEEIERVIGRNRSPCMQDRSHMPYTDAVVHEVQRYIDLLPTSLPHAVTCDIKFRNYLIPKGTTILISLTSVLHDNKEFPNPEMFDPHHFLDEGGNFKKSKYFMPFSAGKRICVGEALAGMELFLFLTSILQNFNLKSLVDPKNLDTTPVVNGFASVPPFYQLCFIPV

| SMILES | Activity (MM1.S [1]) | IC50 [2] | remaining at 1 h [3] | Papp at 18 h [4] | Vd/F [5] | solubility kinetic [6] | AUC(0-t) [7] | inhibition at 10 min, 10 µM (CYP2C9) | AUC(0-t) [8] | CLint scaled [9] | Vd/F [10] | inhibition at 10 min, 10 µM (CYP3A4) | Activity (MM1.S [11]) | half-life [12] | Activity (MM1.S [13]) | half-life [14] | Activity [15] | CL/F [16] | inhibition [17] |
| --- | --- | --- | --- | --- | --- | --- | --- | --- | --- | --- | --- | --- | --- | --- | --- | --- | --- | --- | --- |
| COc1cc2c(NCC3CCN(c4ncc(C(=O)NO)cn4)CC3)cc(-c3ccc(C)o3)nc2cc1OCCCN1CCCC1 | 15% | 1160 nM |  |  |  |  |  |  |  |  |  |  |  |  |  |  |  |  |  |
| COc1cc2nc(-c3ccc(C)o3)cc(NCC3CCN(c4ncc(C(=O)NO)cn4)CC3)c2cc1OC |  |  | 50.8% | 0.504 ×10⁻⁶ cm/s | 6.56 L | < 0.987 µg/mL | 0.916 µM·h | 0% | 0.591 µM·h | 411 mL/min/kg | 4.6 L | 50.8% | 10% | 8.46 h | 10% | 3.8 h | Non-Toxic | 8.83 mL/min | inactive |
